Experimental data gathered from unrelated publications.
Lines come from different studies, so protocols differ.
Cell line: Jurkat
Effect on: cell growth or viability

Compound | technique | time | IC50
COc1cccc2c1C(=O)c1c(O)c3c(c(O)c1C2=O)C[C@@](O)(C(=O)CO)C[C@@H]3O[C@H]1C[C@H](N)[C@H](O)[C@H](C)O1 | MTT | 48 h | 2.5 µg/mL
CCCCCC/C=C1\CC2C=CC=CC1C2C1CCCCC1=O (stereo not drawn) | flow cytometry | – | 29 nM
COCCOCOc1ccc(C(=O)/C=C/c2ccc(C(=O)O)cc2)cc1C12CC3CC(CC(C3)C1)C2 | ATP luminescence | 24 h | 1800 nM
O=C1CCCCC1C1C2C=CC=CC1/C(=C/Cc1ccccc1)C2 (stereo not drawn) | flow cytometry | – | 61 nM
CCCCN(Cc1ccc(C(=O)NO)cc1)C(=O)Nc1ccccc1 | ATP luminescence | 72 h | 7410 nM
O=C1CCCCC1C1C2C=CC=CC1C(C1CC1)=C2 (stereo not drawn) | flow cytometry | – | 39 nM
CCCON(Cc1ccc(C(=O)NO)cc1)C(=O)Nc1ccccc1 | ATP luminescence | 72 h | 7090 nM
CC(=O)O[C@H]1C(=O)[C@@]2(C)[C@H]([C@H](OC(=O)c3ccccc3)[C@]3(O)C[C@H](OC(=O)[C@H](O)[C@@H](NC(=O)c4ccccc4)c4ccccc4)C(C)=C1C3(C)C)[C@]1(OC(C)=O)CO[C@@H]1C[C@@H]2O | – | 72 h | 2.8 nM
COc1cc(/C=C/C(=O)CC(=O)/C=C/c2ccc(O)c(OC)c2)ccc1O | MTT | 48 h | 28.9 µg/mL
CC[C@]1(O)C[C@H]2CN(CCc3c([nH]c4ccccc34)[C@@](C(=O)OC)(c3cc4c(cc3OC)N(C=O)[C@H]3[C@@](O)(C(=O)OC)[C@H](OC(C)=O)[C@]5(CC)C=CCN6CC[C@]43[C@@H]65)C2)C1 | MTT | – | 1.1 nM
CC(=O)O[C@H](C)C(=O)CCCCCCC(=O)Nc1ccccc1 | thymidine uptake | – | > 100000 nM
COCCOCOc1cc(O)c(-c2cc(-c3ccc(C(=O)O)cc3)no2)cc1C12CC3CC(CC(C3)C1)C2 | ATP luminescence | 24 h | 1950 nM
CCCCCCCCC1=CC2C=CC=CC1C2C1CCCCC1=O (stereo not drawn) | flow cytometry | – | 79 nM
C[C@@H](O)C(=O)CCCCCCC(=O)Nc1ccccc1 | thymidine uptake | – | 92000 nM
COc1ccc(/C=C\c2cc(OC)c(OC)c(OC)c2)cc1O | – | – | 5 nM
